Screening data deposited in PubChem BioAssay by several laboratories.
Hep lipid drop = hepatic lipid droplet formation modulation | inhibition, % at 6.5 µM | 0.4% of 240,000 active | AML12 mouse hepatocytes, oleate lipid droplets, BODIPY imaging | AID 1656;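 active = lipid droplet intensity inhibited by at least 50%, with more than 500 cells counted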
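Assay system: AML12 hepatocytes (mouse) / Also added: 100 µM oleic acid challenge / Times: overnight treatment with compound plus oleate / Detection: high-content imaging of BODIPY-stained droplets and DAPI nuclei / Evaluation: % inhibition of lipid droplet signal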
TMEM16A act = mouse TMEM16A channel activation, primary screen. B-score at 10 µM. AID 623877. 0.3% of 340,000 active. Q8BHY3. HEK293 TMEM16A/YFP-H148Q/I152L, iodide quench fluorescence; hits give low values;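 active = fluorescence-ratio B-score plate-corrected deviation score at least 3 library SD below zero, with starting fluorescence score within 5 deviations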;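 also: channel opened by trigger with iodide after compound preincubation; score built on the fluorescence ratio of max minus min over baseline; more negative score means more quench and so TMEM16A activation or potentiation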
Target sequence (Q8BHY3 whole entry, looked up): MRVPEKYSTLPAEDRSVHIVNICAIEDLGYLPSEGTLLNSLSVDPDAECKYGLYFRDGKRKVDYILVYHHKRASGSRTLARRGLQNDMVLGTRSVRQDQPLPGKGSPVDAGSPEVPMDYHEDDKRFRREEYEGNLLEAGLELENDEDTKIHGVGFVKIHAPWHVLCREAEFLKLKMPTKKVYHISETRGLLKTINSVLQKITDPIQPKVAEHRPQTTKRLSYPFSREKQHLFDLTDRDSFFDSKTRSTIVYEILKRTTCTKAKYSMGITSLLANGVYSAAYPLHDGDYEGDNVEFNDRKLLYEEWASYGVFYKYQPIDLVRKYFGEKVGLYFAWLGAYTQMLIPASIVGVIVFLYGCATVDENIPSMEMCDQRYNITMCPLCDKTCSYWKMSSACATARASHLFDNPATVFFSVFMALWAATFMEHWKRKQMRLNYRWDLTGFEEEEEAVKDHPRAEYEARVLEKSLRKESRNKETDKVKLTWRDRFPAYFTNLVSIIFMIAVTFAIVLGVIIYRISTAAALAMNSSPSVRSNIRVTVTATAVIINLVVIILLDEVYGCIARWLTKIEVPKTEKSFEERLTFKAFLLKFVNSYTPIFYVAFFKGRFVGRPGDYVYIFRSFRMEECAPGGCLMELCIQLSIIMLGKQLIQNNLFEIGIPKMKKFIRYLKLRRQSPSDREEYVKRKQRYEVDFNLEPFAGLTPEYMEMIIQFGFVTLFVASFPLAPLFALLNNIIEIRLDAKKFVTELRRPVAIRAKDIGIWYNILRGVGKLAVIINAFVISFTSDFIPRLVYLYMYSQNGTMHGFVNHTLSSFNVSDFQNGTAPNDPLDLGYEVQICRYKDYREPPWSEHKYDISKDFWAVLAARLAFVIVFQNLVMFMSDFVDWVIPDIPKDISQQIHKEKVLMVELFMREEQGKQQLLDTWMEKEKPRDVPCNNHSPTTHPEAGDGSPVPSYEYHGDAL
CHOP inhibitor = inhibitors of CHOP induction in ER stress response; AID 2732; 3.8% of 220,000 active; CHO-K1 CHOP-promoter luciferase, tunicamycin-induced, 15-18 h; inhibition, % at 10 µM;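 active = compounds that reduced the stress-induced luciferase reporter signal by more than about 70% of percent inhibition, limit read from the data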;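 also: 0% = tunicamycin plus vehicle and 100% = wells without tunicamycin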
UPR CHOP act = activators of apoptotic arm of unfolded protein response (CHOP); CHO-CHOP luciferase reporter, UPR activation, luminescence; percent of tunicamycin response over DMSO baseline; activation, % at 10 µM; 0.34% of 330,000 active; AID 449763;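 active = at 10 µM dose, activation of 40% or more, normalized to positive control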;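 also: 100% = tunicamycin at 10 µg/mL and 0% = DMSO alone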
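Dosing – one dose, 10 µM in 0.5% DMSO · System – CHO-CHOP cells, stable luciferase reporter of PERK-eIF2a-CHOP signalling · Input – 500 cells/well · Control set – tunicamycin 10 µg/mL final as positive, DMSO-only wells as negative · Timing – 6 h compound treatment, 37 °C · Measure – % activation vs tunicamycin · Technique – luminescence read with Steady-Glo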
ANO1 block = mouse TMEM16A channel inhibition, primary screen; AID 588511; 1.2% of 310,000 active; normalized B-score (activity score, 25-100; higher = stronger inhibition) at 10 µM; HEK293 TMEM16A/YFP iodide influx fluorescence, ionomycin; Q8BHY3;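 active = ratio plate-corrected score three or more library SD toward inhibition, starting fluorescence score within five deviations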;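 also: score derived from kinetic fluorescence span divided by baseline fluorescence per well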
XBP1 UPR activ = adaptive UPR (XBP1) activation | CHO-XBP1 luciferase reporter, IRE1-XBP1 UPR activation, luminescence; percent of tunicamycin response, DMSO as zero | activation, % at 20 µM | 0.33% of 330,000 active;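 active = versus positive control, 20 µM dose yields 30% or more activation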;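 also: 100% = tunicamycin at 10 µg/mL and 0% = DMSO only wells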
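assay system = CHO-XBP1 luciferase reporter cells | amount = 1000 cells/well | buffer or medium = F12 plus 10% FBS | compound dosing = single point, 20 µM final compound, 1% DMSO | incubation = 16-18 h cell attachment at 37 °C, then 6 h compound exposure | detection = Steady-Glo luminescence read | controls = tunicamycin 10 µg/mL and vehicle-only wells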
TMEM16A reconf = TMEM16A (mouse) chloride channel inhibition, re-confirmation; shares compounds with ANO1 block; HEK293 TMEM16A/YFP-H148Q, iodide quench fluorescence; ionomycin added to raise cell calcium; inhibition, % at 10 µM; 39% of 2,300 active;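 active = mean duplicate percent inhibition, scaled so buffer wells are 0 and the reference blocker 100, over three buffer SD above buffer mean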
TMEM16A Ca cntr = calcium mobilization counter-screen hit for TMEM16A inhibitor series | shares compounds with ANO1 block | TMEM16A/YFP HEK293, Fluo4 calcium mobilization | calcium response (% of ionomycin), % at 10 µM | 2% of 2,300 active | AID 652231;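 active = duplicate-averaged calcium signal over 20% of the ionomycin maximum, relative to buffer baseline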;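 also: each well's signal is peak minus trough fluorescence divided by its pre-addition baseline; 0% = buffer wells and 100% = ionomycin wells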
Parental YFP cnt = acts in parental YFP-HEK293 cells lacking TMEM16A, counter-screen; shares compounds with ANO1 block; iodide YFP quench, ionomycin; YFP ratio F(max-min)/F0 at 10 µM; 2,300 tested, under 10 active; AID 652233;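 active = yellow fluorescent protein signal ratio exceeding the buffer control mean by over 5 SD of those controls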;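 also: ratio is mean of duplicate wells from kinetic YFP trace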
ClC-1 inh = blocks the rat ClC-1 voltage-dependent chloride channel | shares compounds with ANO1 block | ratio percent, % at 10 µM | CHO ClC-1-YFP, iodide influx fluorescence quench; iodide control reads 0, buffer control 100 | 2,300 tested, under 10 active;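 active = duplicate-mean ratio percent above the mean of iodide-only control wells, which defines zero, plus 5 of their SD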;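 also: higher percent means stronger block of ClC-1 iodide influx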
Starred values were filed as active, the others as inactive; i = inactive; . = no result given; ! = not confirmed by another sample. An excerpt weighted towards active compounds, which were near 4.2% of everything screened.

SMILES | Hep lipid drop | TMEM16A act | CHOP inhibitor | UPR CHOP act | ANO1 block | XBP1 UPR activ | TMEM16A reconf | TMEM16A Ca cntr | Parental YFP cnt | ClC-1 inh
O=C(c1ccc2ccccc2c1)C1CCCN(S(=O)(=O)c2cccnc2)C1 (stereo not given) | 2 | i | 20 | 0 | 100* | -2 | 18%* | i | -0.89 | -16
NS(=O)(=O)c1ccc2c(c1)C1C=CCC1C(C1CC=CCC1)N2 (stereo not given) | -1 | i | 5 | 2 | 100* | -1 | i | i | -0.83 | -7
CSc1ncc(Cl)c(C(=O)C(C#N)c2nc3c(C)cc(C)cc3c(=O)[nH]2)n1 (stereo not given) | -3 | i | 52 | -2 | 100* | -3 | 59%* | i | -0.9 | -10
COc1ccc(CCNc2nc(=S)[nH]c3cc(OC)c(OC)cc23)cc1OC | 24 | i | 4 | 1 | i | 0 | . | . | . | .
CC(NC(=O)c1ccc2c(c1)C(=O)N(Cc1cccnc1)C2=O)c1ccccc1 (stereo not given) | -3 | i | . | 2 | i | 0 | . | . | . | .
CCOc1ccc(N)c(SSc2cc(OCC)ccc2N)c1 | 3 | i | . | 16 | i | 11 | . | . | . | .
Nc1ccc(NC(=O)CCN2CCOCC2)cc1 | 2 | i | . | -2 | i | -4 | . | . | . | .
CC(C)=CCN1CCN(CCC2=C(C)CCCC2(C)C)CC1CCO (stereo not given) | -4 | i | 9 | 2 | i | 2 | . | . | . | .
Cc1cc(Nc2ccc(Cl)cc2)n(-c2ccccc2)n1 | 9 | i | 19 | 0 | i | 0 | . | . | . | .
COc1cc(/C=C2/SC(=S)N(CCC(=O)Nc3ccccc3)C2=O)cc(OC)c1OC | 2 | i | . | 2 | i | 2 | . | . | . | .
COC(=O)c1ccc(-c2cc3onc(-c4ccccc4)c3c(=O)n2C)cc1 | . | i | . | 3 | 25* | 3 | i | i | -1 | -4
C/C(=N\NC(=O)CSc1nc(C)[nH]c1[N+](=O)[O-])c1ccc(F)cc1 | -1 | i | -3 | 5 | 100* | 6 | i | i | -0.93 | -3
CCOC(=O)c1c(NC(=O)CSc2nnc(-c3ccccc3)o2)sc(C(C)=O)c1C | -24 | i | 23 | 2 | i | 0 | . | . | . | .
Nc1nc(-c2ccccc2)c(-c2ccccc2)n1N | -1 | i | . | 2 | i | 7 | i | i | -1.2 | -10
Cc1ccc(S(=O)(=O)NN=C2CCC(C(C)(C)C)CC2)cc1[N+](=O)[O-] (stereo not given) | -1 | i | 45 | -2 | i | -4 | . | . | . | .
COc1ccccc1N1CCN(S(=O)(=O)CCNC(=O)C23CC4CC(CC(C4)C2)C3)CC1 | -6 | i | . | 1 | i | -6 | . | . | . | .
CCOC(=O)C1CCN(c2c(NCCN3CCCCC3C)c(=O)c2=O)CC1 (stereo not given) | 9 | i | 10 | 0 | 100* | -2 | i | i | -1.3 | -10
Cc1ccccc1NC(=O)COC(=O)CCc1ccccc1 | 14 | i | 19 | -1 | i | 0 | . | . | . | .
Cc1ccc(S(=O)(=O)Nc2ccc3nc(C)sc3c2)cc1 | . | i | 37 | -1 | 25* | -4 | i | i | -1.2 | -8
CCOc1ccc(OCC)c(NC(=O)CCn2c(=O)oc3ccccc32)c1 | . | i | 35 | -1 | 100* | 2 | i | i | -1 | -6
Cc1cc(N2CCCC2=O)cc(C)c1S(=O)(=O)NCCOc1ccc(C(C)(C)C)cc1 | -32 | i | 78* | 7 | 25* | 0 | i | i | -1.1 | -29
CCC[C@@H]1CCCO[C@@](C(=O)NCc2cc(C)n(C)n2)(C(F)(F)F)C1 | . | i | . | 0 | i | 1 | . | . | . | .
O=C(Nc1nc(-c2ccccc2)cs1)c1cccs1 | . | i | 49 | 5 | 25* | 7 | 22%* | i | -1.1 | -2
CCOC(=O)C/C(C)=N/NC(=O)C1CC1(c1ccccc1)c1ccccc1 (stereo not given) | -27 | i | 36 | 3 | i | 0 | . | . | . | .
CCCNC(=O)CN1C(=O)NC(CC)(c2ccc(F)cc2)C1=O (stereo not given) | 0 | i | . | 1 | i | -3 | . | . | . | .
SMILES | Hep lipid drop | TMEM16A act | CHOP inhibitor | UPR CHOP act | ANO1 block | XBP1 UPR activ | TMEM16A reconf | TMEM16A Ca cntr | Parental YFP cnt | ClC-1 inh
Cc1ccc(N(C)S(=O)(=O)c2ccc(-c3cc(C)no3)s2)cc1 | -3 | i | . | -1 | 25* | -5 | 33%* | i | -0.98 | -12
CCOC(=O)C1CCCN(c2ncnc3c2oc2ccccc23)C1 (stereo not given) | . | i | 50 | -2 | 100* | 7 | 28%* | i | -1 | -20
CCSc1nnnn1-c1ccccc1 | 4 | i | 1 | -1 | i | 4 | . | . | . | .
O=C(CS(=O)(=O)c1ccccc1)Nc1ccc(Cl)cn1 | . | i | . | 3 | i | -4 | . | . | . | .
O=C(NCCCSc1ccccc1)c1cc(Br)ccc1O | -6 | i | . | -1 | 100* | -3 | 52%* | i | -1.3 | -24
Cc1ccc2nc(N(CCCN(C)C)C(=O)c3ccc(S(=O)(=O)N(C)C)cc3)sc2c1 | 13 | i | 11 | 3 | i | -1 | . | . | . | .
Cc1nn(C(=O)c2ccc3c(c2)OCO3)c(N)c1-c1ccccc1 | 27 | i | 47 | 4 | 100* | 2 | i | i | -1 | -2
COc1ccc(C(=O)NCC(=O)OCC(=O)c2ccc3c(c2)NC(=O)CO3)cc1 | -5 | i | 10 | -1 | i | 0 | . | . | . | .
CS(=O)(=O)c1ccc(Sc2nc3ccccc3[nH]2)c([N+](=O)[O-])c1 | . | i | 14 | 3 | i | 1 | i | i | -0.92 | 2
CCC(C)(C)n1nnnc1C(c1ccccc1)N1CCc2ccccc2C1 (stereo not given) | -10 | i | 15 | -1 | i | 2 | . | . | . | .
